Laboratory results taken from ChEMBL document CHEMBL5357042, “Discovery of imidazo[1,2-b]pyridazine-containing TAK1 kinase inhibitors with excellent activities against multiple myeloma” (RSC Med Chem, 2024).
Active and inactive are the calls of the source. The rule behind the calls is not given here.

Tests used:
[1] = target: T1, Mitogen-activated protein kinase kinase kinase 7 (Homo sapiens) (UniProt O43318); assay: Inhibition of TAK1 (unknown origin) at 500 nM by ADP-Glo kinase assay
T1 sequence (whole entry): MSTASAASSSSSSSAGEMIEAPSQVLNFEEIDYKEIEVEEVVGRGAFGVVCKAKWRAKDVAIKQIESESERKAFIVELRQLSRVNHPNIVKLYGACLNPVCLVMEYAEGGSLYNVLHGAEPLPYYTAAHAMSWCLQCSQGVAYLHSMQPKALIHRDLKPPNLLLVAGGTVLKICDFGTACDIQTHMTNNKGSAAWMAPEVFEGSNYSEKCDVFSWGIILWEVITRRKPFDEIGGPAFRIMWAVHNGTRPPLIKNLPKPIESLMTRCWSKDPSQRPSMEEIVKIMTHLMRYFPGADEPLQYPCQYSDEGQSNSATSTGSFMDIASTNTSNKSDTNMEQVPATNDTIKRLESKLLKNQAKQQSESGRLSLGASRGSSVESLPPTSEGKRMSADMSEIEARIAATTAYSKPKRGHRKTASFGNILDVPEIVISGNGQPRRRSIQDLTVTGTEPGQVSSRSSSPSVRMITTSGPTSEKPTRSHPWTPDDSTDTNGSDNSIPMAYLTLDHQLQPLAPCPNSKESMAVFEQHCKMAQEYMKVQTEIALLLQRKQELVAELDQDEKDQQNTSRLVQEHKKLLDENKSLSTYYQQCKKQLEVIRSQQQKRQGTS

[2] = target: T1, Mitogen-activated protein kinase kinase kinase 7 (Homo sapiens); assay: Inhibition of TAK1 (unknown origin) at 100 nM by ADP-Glo kinase assay
[3] = target: T1, Mitogen-activated protein kinase kinase kinase 7 (Homo sapiens); assay: Inhibition of TAK1 (unknown origin) at 20 nM by ADP-Glo kinase assay
MPC-11 [4] = assay: Cytotoxicity against mouse MPC-11 cells assessed as reduction in cell viability incubated for 72 hrs by CellTiter-Blue assay; type: functional
Outline: (§1)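 H929 (RPMI, 10% heat-inactivated FBS) or MPC-11 (DMEM, 10% FBS) cells, under 10 passages, 37 °C, 5% CO₂; 4–5 × 10³ cells/well seeded, 24 h, then compound at various concentrations for 72 h. CellTiter-Blue added for 3 h, fluorescence ex/em 560/590 nm. Normalized to DMSO-treated cells; triplicate, mean and standard deviation.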

NCI-H929 = assay: Cytotoxicity against human NCI-H929 cells assessed as reduction in cell viability incubated for 72 hrs by CellTiter-Blue assay; type: functional; outline: as §1
MPC-11 [5] = assay: Cytotoxicity against mouse MPC-11 cells assessed as reduction in cell viability at 0.2 to 1 uM to incubated for 72 hrs by CellTiter-Blue assay; type: functional, cell-based; details: dose 0.2-1 µM; outline: as §1
[6] = target: Mitogen-activated protein kinase kinase kinase 7 (Homo sapiens, UniProt O43318); assay: Inhibition of human TAK1 using casein as substrate in presence of [gamma-33P]-ATP by radiometric hotspot kinase assay
MPC-11 [7] = assay: Cytotoxicity against mouse MPC-11 cells assessed as reduction in cell viability at 200 nM incubated for 72 hrs by CellTiter-Blue assay; type: functional; outline: as §1
[8] = target: Mitogen-activated protein kinase kinase kinase 7 (Mus musculus) (UniProt Q62073); assay: Inhibition of TAK1 in mouse MPC-11 cells assessed as reduction in TAK1 phosphorylation at Ser412 residue at 0.1 to 0.5 uM incubated for 48 hrs by Western blot analysis; type: cell-based; details: dose 0.1-0.5 µM
Mitogen-activated protein kinase kinase kinase 7 (Mus musculus), sequence (Q62073 whole entry): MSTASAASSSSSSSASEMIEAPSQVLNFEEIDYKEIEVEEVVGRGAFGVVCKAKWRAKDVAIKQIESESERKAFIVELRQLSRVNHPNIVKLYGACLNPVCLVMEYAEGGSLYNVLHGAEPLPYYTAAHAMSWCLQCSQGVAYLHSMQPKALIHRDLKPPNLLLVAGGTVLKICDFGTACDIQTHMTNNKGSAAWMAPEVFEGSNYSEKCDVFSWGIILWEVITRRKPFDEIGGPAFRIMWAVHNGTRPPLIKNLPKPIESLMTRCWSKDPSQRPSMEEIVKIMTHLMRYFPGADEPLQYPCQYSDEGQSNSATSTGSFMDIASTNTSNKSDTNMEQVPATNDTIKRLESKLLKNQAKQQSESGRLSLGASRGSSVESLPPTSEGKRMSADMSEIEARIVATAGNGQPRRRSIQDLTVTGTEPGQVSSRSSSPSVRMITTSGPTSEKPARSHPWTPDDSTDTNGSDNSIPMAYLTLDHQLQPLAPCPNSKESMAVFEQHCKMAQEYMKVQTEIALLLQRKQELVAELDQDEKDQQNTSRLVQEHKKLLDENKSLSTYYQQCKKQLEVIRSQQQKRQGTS
Outline: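 MPC-11 cells (0.5–1 × 10⁶/well) seeded, treated after 24 h for 48 h; DMSO control. BCA protein quantitation, 10% SDS-PAGE, PVDF; pTAK1, TAK1, β-actin antibodies overnight 4 °C, HRP secondaries 2 h 24 °C, chemiluminescence. Bands quantified relative to actin; duplicates, mean and standard deviation.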

Row | Structure (SMILES) | inhibition [1] | inhibition [2] | other results
1 | COCCN1CCN(c2ccc3ncc(-c4ccc5[nH]nc(C)c5c4)n3n2)CC1 | > 50% | 46% | 
2 | C[C@@H]1CN(c2ccc3ncc(-c4cccc(C#N)c4)n3n2)C[C@H](C)O1 | < 50% |  | 
3 | Cc1n[nH]c2ccc(-c3cnc4ccc(N5CCOC(C)(C)C5)nn34)cc12 | 100% | > 50% | inhibition [3]: > 50%; GI50 (MPC-11 [4]): 126 nM; GI50 (NCI-H929): 24 nM; Activity (MPC-11 [5]): Active
4 | C[C@@H]1CN(c2ccc3ncc(-c4ccc(OC(F)(F)F)cc4)n3n2)C[C@H](C)O1 | < 50% |  | 
5 | Cc1n[nH]c2ccc(-c3cnc4cccnn34)cc12 |  | 26% | 
6 | C[C@@H]1CN(c2ccc3ncc(-c4ccc(CC#N)cc4)n3n2)C[C@H](C)O1 | < 50% |  | 
7 | Cc1nc2ccc(N3C[C@@H](C)O[C@@H](C)C3)nn2c1-c1ccc2[nH]nc(C)c2c1 | < 50% |  | 
8 | C[C@@H]1CN(c2ccc3ncc(-c4ccc(S(N)(=O)=O)cc4)n3n2)C[C@H](C)O1 | < 50% |  | 
9 | Cc1n[nH]c2ccc(-c3cnc4ccc(N5C[C@@H](C)O[C@H](C)C5)nn34)cc12 | > 50% | > 50% | inhibition [3]: > 50%; Activity (MPC-11 [5]): Active
10 | C[C@@H]1CN(c2ccc3ncc(-c4ccc(C#N)cc4)n3n2)C[C@H](C)O1 | < 50% |  | 
11 | C[C@@H]1CN(c2ccc3ncc(-c4ccc(F)c(C#N)c4)n3n2)C[C@H](C)O1 | < 50% |  | 
12 | C[C@@H]1CN(c2ccc3ncc(-c4ccncc4)n3n2)C[C@H](C)O1 | < 50% |  | 
13 | Cc1n[nH]c2ccc(-c3cnc4ccc(N5C[C@H]6C[C@@H]5CO6)nn34)cc12 | > 50% | > 50% | inhibition [3]: > 50%; GI50 (MPC-11 [4]): 155 nM; GI50 (NCI-H929): 71 nM; Activity (MPC-11 [5]): Active
14 | CCCn1/c(=N/C(=O)c2cccc(C(N)=O)c2)[nH]c2ccccc21 |  |  | IC50 [6]: 187 nM; GI50 (MPC-11 [4]): 8500 nM; GI50 (NCI-H929): 51000 nM
15 | C[C@@H]1CN(c2ccc3ncc(-c4ccc5cnn(C)c5c4)n3n2)C[C@H](C)O1 | > 50% | > 50% | 
16 | C[C@@H]1CN(c2ccc3ncc(-c4cccnc4)n3n2)C[C@H](C)O1 | < 50% |  | 
17 | C[C@@H]1CN(c2ccc3ncc(-c4ccccc4)n3n2)C[C@H](C)O1 | < 50% |  | 
18 | C[C@@H]1CN(c2ccc3ncc(-c4ccc5c(c4)CC(=O)N5)n3n2)C[C@H](C)O1 | < 50% |  | 

Row | Structure (SMILES) | inhibition [1] | inhibition [2] | other results
19 | C[C@@H]1CN(c2ccc3ncc(-c4cccc(S(C)(=O)=O)c4)n3n2)C[C@H](C)O1 | < 50% |  | 
20 | Cc1n[nH]c2ccc(-c3cnc4ccc(N5CCOCC5)nn34)cc12 | > 50% | 91% | 
21 | CCc1n[nH]c2ccc(-c3cnc4ccc(N5C[C@@H](C)O[C@@H](C)C5)nn34)cc12 | 100% | > 50% | inhibition [3]: > 50%; GI50 (MPC-11 [4]): 94 nM; GI50 (NCI-H929): 30 nM
22 | C[C@@H]1CN(c2ccc3ncc(-c4ccc(C(F)(F)F)cc4)n3n2)C[C@H](C)O1 | < 50% |  | 
23 | C[C@@H]1CN(c2ccc3ncc(-c4ccc5[nH]ncc5c4)n3n2)C[C@H](C)O1 | > 50% | > 50% | 
24 | Cc1n[nH]c2ccc(-c3cnc4ccc(N5CCO[C@H](C)C5)nn34)cc12 | > 50% | > 50% | inhibition [3]: > 50%; inhibition at 0.2 µM (MPC-11 [7]): ~50%; Activity (MPC-11 [5]): Active
25 | C[C@@H]1CN(c2ccc3ncc(-c4cccc5[nH]ncc45)n3n2)C[C@H](C)O1 | < 50% |  | 
26 | CNC(=O)c1ccc(-c2cnc3ccc(N4C[C@@H](C)O[C@@H](C)C4)nn23)cc1 | < 50% |  | 
27 | C[C@@H]1CN(c2ccc3ncc(-c4ccc5cn[nH]c5c4)n3n2)C[C@H](C)O1 | > 50% | > 50% | 
28 | Cc1n[nH]c2ccc(-c3cnc4ccc(N5C[C@@H]6C[C@H]5CO6)nn34)cc12 | > 50% | > 50% | inhibition [3]: > 50%; GI50 (MPC-11 [4]): 101 nM; GI50 (NCI-H929): 45 nM; Activity (MPC-11 [5]): Active
29 | Cc1n[nH]c2ccc(-c3cnc4ccc(N5C[C@@H](C)O[C@@H](C)C5)nn34)cc12 | 100% | 95% | inhibition [3]: > 50%; GI50 (MPC-11 [4]): 72 nM; GI50 (NCI-H929): 87 nM; inhibition [8]: Active
30 | Cc1n[nH]c2ccc(-c3cnc4ccc(N5CCO[C@@H](C)C5)nn34)cc12 | 100% | > 50% | inhibition [3]: > 50%; inhibition (MPC-11 [7]): inactive; Activity (MPC-11 [5]): inactive
31 | C[C@@H]1CN(c2ccc3ncc(-c4ccc(F)cc4)n3n2)C[C@H](C)O1 | < 50% |  | 
32 | C[C@@H]1CN(c2ccc3ncc(-c4ccc(C(N)=O)cc4)n3n2)C[C@H](C)O1 | 74% | < 50% | 
33 | Cc1n[nH]c2ccc(-c3cnc4ccc(N5CC6CCC(C5)O6)nn34)cc12 | > 50% | > 50% | inhibition [3]: > 50%; GI50 (MPC-11 [4]): 131 nM; GI50 (NCI-H929): 33 nM; Activity (MPC-11 [5]): Active
34 | C[C@@H]1CN(c2ccc3ncc(-c4ccc(Cl)cc4)n3n2)C[C@H](C)O1 | < 50% |  | 
35 | C[C@@H]1CN(c2ccc3ncc(-c4ccc5c(cnn5C)c4)n3n2)C[C@H](C)O1 | < 50% |  | 
